PostGolgi ctrl: growth inhibition of yeast control strain, primary screen, counter-screen for post-Golgi transport modulator project; inhibition, % at 10 µM; actives 5% (n = 98,000); efflux-deficient yeast background strain, growth absorbance A615, 16 h
E coli WT exp: growth inhibitors of wild-type E. coli, primary screen, strain BW25113, expanded library, OD600. OD600 absorbance. growth inhibition, % at 100 µM. actives 0.15% (n = 98,000). AID 710, 2007;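 active means growth inhibition above about 50% at one test dose, limit read from the data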;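 further: growth measured after 20 h incubation at 37 °C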
Ecoli tolC: growth inhibitors of E. coli tolC mutant, primary screen, strain BW25113 ΔtolC::kan, 384-well. AID 573, 2007. OD615. actives 2.2% (n = 65,000). growth inhibition, % at 10 µM (by protocol);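 active means growth inhibition at or above a cutoff equal to the mean over every tested compound plus 3 SD, cut at about 60% in these data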;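 further: growth measured after 20 h incubation at 37 °C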
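Test system: E. coli BW25113 ΔtolC::kan bacteria | Medium: Kanamycin-containing LB broth (50 µg/mL) | Dosing: One dose of 10 µM final | Times: 20 h incubation with compound, 37 °C | Detection: Optical density read at 615 nm | Read-out basis: Percent growth inhibition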
HePTP inhibitor: inhibitors of human HePTP phosphatase, primary screen, biochemical, absorbance, leukemia target; recombinant HePTP phosphatase activity, OD absorbance; inhibition, % at 20 µM; actives 0.64% (n = 110,000); in the data active means inhibition above about 50%
PLAP act: PLAP enzyme activators, biochemical, luminescence, HTS | activation fold at 20 µM | Alkaline phosphatase, placental type (Homo sapiens), P05187 | actives 1.2% (n = 96,000) | purified PLAP enzyme, luminescent substrate read-out; stronger effect = higher value | AID 696, 2007; in the data active means activation fold above about 2
Target sequence (P05187 whole entry, looked up): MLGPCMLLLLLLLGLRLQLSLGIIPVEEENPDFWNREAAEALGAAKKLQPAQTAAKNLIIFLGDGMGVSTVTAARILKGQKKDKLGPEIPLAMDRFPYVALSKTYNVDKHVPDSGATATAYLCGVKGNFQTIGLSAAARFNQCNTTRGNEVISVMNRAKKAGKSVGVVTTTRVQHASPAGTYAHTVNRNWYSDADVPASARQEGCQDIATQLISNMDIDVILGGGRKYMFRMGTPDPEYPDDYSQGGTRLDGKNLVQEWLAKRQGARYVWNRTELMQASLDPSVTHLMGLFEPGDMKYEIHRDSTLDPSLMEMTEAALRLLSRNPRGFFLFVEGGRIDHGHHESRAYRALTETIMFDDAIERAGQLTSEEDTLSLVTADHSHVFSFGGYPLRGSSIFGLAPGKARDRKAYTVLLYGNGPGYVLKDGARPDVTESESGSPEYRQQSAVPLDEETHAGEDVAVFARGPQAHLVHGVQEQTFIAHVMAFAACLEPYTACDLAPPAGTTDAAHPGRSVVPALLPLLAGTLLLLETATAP
PostGolgi yeast: phenotypic screen on post-Golgi transport, primary screen; post-Golgi transport phenotypic cell assay; inhibition, % at 10 µM; actives 0.9% (n = 98,000);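 further: yeast cells grown in 1536-well plates; yeast grown about 18 h at 30C before absorbance read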
A number is an active result. Most compounds without a hit are left out; they make up all but 5.5% or so of the library. Unless noted, no stated cut-off is given here; in the data, active means inhibition above about 30%; inactive means the rest.

`Cc1cc(N2CCOCC2)n2nc(-c3cccc(F)c3)cc2n1` gave PostGolgi ctrl inactive, E coli WT exp inactive, Ecoli tolC inactive, HePTP inhibitor inactive and PostGolgi yeast inactive.
Screening O=[N+]([O-])c1ccc(N2CCN(S(=O)(=O)c3ccc(Cl)cc3)CC2)cc1NCc1ccccc1 returned HePTP inhibitor inactive.
Screening O=C(Nc1nnc(C2CC2)o1)c1ccc(S(=O)(=O)N2CCCc3ccccc32)cc1 returned PostGolgi ctrl inactive, E coli WT exp inactive, Ecoli tolC 100.0, HePTP inhibitor inactive, PLAP act 2.5 and PostGolgi yeast 33.3.
`Cc1ccc(Cl)cc1N1CCN(C(=O)C2CCN(S(=O)(=O)c3c(C)nn(C)c3C)CC2)CC1` gave PostGolgi ctrl 41, E coli WT exp inactive, Ecoli tolC inactive, HePTP inhibitor inactive, PLAP act inactive and PostGolgi yeast inactive.
Cc1ccccc1N(C=O)C(=O)C1C(C)C2C=CC1C21CC1 (stereo not given) was read as HePTP inhibitor 104.7.
Cc1cc(NC(=O)CCN2C(=O)C3C4C=CC(C4)C3C2=O)c2ccccc2n1 (stereo not given) was read as PostGolgi ctrl inactive, E coli WT exp inactive, Ecoli tolC inactive, HePTP inhibitor inactive, PLAP act inactive and PostGolgi yeast inactive.
`O=c1/c(=C/c2ccccc2OCCOc2ccc([N+](=O)[O-])cc2)sc2nc3ccccc3n12` gave HePTP inhibitor inactive.
Cc1ccc(-c2cc(C(F)(F)F)n3ncc(C(=O)NCCc4ccccc4)c3n2)cc1 was read as HePTP inhibitor inactive.
`O=C1CC(c2cccs2)CC2=C1C(c1ccsc1)Nc1ccccc1N2` (stereo not given) gave HePTP inhibitor inactive.
`Cc1cccc(-c2cc3nc4c(c(N5CCC6(CC5)OCCO6)n3n2)CCCC4)c1` gave Ecoli tolC inactive and HePTP inhibitor inactive.
O=C(COC(=O)c1cccnc1Cl)c1ccccc1 was read as PostGolgi ctrl 32, E coli WT exp inactive and PLAP act inactive.
Screening COc1ccc(CCNc2nc(N3CCOCC3)nc(N3CCOCC3)n2)cc1OC returned PostGolgi ctrl inactive, E coli WT exp inactive, Ecoli tolC inactive, HePTP inhibitor inactive, PLAP act inactive and PostGolgi yeast inactive.
Screening O=S(=O)(Nc1cccc2ncccc12)c1cccs1 returned PostGolgi ctrl inactive, E coli WT exp inactive, Ecoli tolC 99, HePTP inhibitor inactive, PLAP act inactive and PostGolgi yeast inactive.
Screening CCC(=O)N1CCN(c2cc3c(cc2F)c(=O)c(C(=O)O)cn3CC)CC1 returned Ecoli tolC 100 and HePTP inhibitor inactive.
Screening O=C(Nc1ccc(CN2CCOCC2)cc1)c1ccc(-c2cc(Cl)ccc2Cl)o1 returned PostGolgi ctrl 65, E coli WT exp inactive, PLAP act inactive and PostGolgi yeast 73.
Screening COC(=O)C1=CN(CCCN2CCCC2=O)C=C(C(=O)OC)C1c1ccccc1C(F)(F)F returned PostGolgi ctrl inactive, E coli WT exp inactive, Ecoli tolC inactive, HePTP inhibitor inactive, PLAP act 2.1 and PostGolgi yeast 36.
Screening CCCOc1ccccc1C1C(C(=O)OC)=CN(C(C)C)C=C1C(=O)OC returned PostGolgi ctrl inactive, E coli WT exp inactive, Ecoli tolC inactive, HePTP inhibitor inactive, PLAP act 2 and PostGolgi yeast inactive.
Cc1scc(C(=O)NNC(=S)NCC2CCCO2)c1C (stereo not given) was read as PostGolgi ctrl inactive, E coli WT exp inactive, PLAP act 2.2 and PostGolgi yeast inactive.
Screening COC(=O)c1c(NC(=O)C2CCCCC2C(=O)O)sc2c1CCC(c1ccccc1)C2 (stereo not given) returned HePTP inhibitor inactive.
Screening Cc1cccc(-c2cc3nc4c(c(N5CCOCC5)n3n2)CCCC4)c1 returned PostGolgi ctrl 72.3, E coli WT exp inactive, Ecoli tolC 84.7, HePTP inhibitor inactive, PLAP act inactive and PostGolgi yeast inactive.
Screening CC(C)CNC(=O)/C=C/c1ccccc1 returned HePTP inhibitor inactive.
For Fc1ccc(Cn2c(-c3cscn3)nc3ccccc32)c(Cl)c1 the results were PostGolgi ctrl 34, E coli WT exp inactive, PLAP act inactive and PostGolgi yeast inactive.

Screening results from PubChem.
